Measurements reported in ChEMBL document CHEMBL1130854, “Diarylsulfonamides as selective, non-peptidic thrombin inhibitors” (Bioorg Med Chem Lett, 1998).

How the values were obtained:
[1] = Inhibitory activity against trypsin/plasmin/factor Xa
[2] = Compound was tested for the concentration which causes a doubling of the thrombin clotting time of human plasma.; assay type: functional
Procedure, shortened: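 Human plasma thrombin clotting time measured across inhibitor concentrations (μM). Coagulation time (sec) fitted to y = a + b·x^c, a being the uninhibited clotting time and b, c shape/location parameters. Value taken as the concentration that doubles the clotting time (IC200).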

Prothrombin = Prothrombin (Homo sapiens, UniProt P00734); assay: Inhibitory activity against thrombin

SMILES | Ki [1] [µM] | IC200 [2] [µM] | Ki (Prothrombin) [µM]
O=S(=O)(Nc1cccc(OCCNc2ccncc2)c1)c1ccccc1 | > 500 | 2.3 | 
Cc1cc(NS(=O)(=O)c2ccccc2)cc(OCCNc2ccncc2)c1 | > 500 | 0.29 | 0.023
Cc1cc(NS(=O)(=O)c2ccccc2)cc(OCCCCN=C(N)N)c1 | > 500 | 10 | 0.18
Cc1cc(NS(=O)(=O)c2ccccc2)cc(OCCN=C(N)N)c1 | > 500 | 38 | 2
Cc1cc(NS(=O)(=O)c2ccccc2)cc(OCCCCCN)c1 | > 500 | >250 | 9.9
Cc1cc(NS(=O)(=O)c2ccccc2)cc(OCCCN=C(N)N)c1 | > 500 | 10 | 0.63
Cc1cc(NS(=O)(=O)c2ccccc2)cc(OCCCCCN=C(N)N)c1 | > 500 | 188 | 6.4
Cc1cc(NS(=O)(=O)c2ccccc2)cc(OCCCN)c1 | > 500 | >250 | 170
Cc1cc(NS(=O)(=O)c2ccccc2)cc(OCCCCN)c1 | > 500 | 179 | 6.5
Cc1cc(NS(=O)(=O)c2ccccc2)cc(OCCN)c1 | > 500 | >250 | 240
Cc1cc(NS(=O)(=O)c2ccccc2)cc(OCCCCCCN)c1 | > 500 | >250 | 9
Cc1cc(NS(=O)(=O)c2ccccc2)cc(OCCCCCCN=C(N)N)c1 | > 500 | 237 | 7
